# TRPC4 PAM – allosterically enhances the mouse TRPC4 cation channel | Q9QUQ5 | HEK293 TRPC4beta/mu-opioid, DAMGO EC20, Fluo-4 Ca2+ flux; hits give high values | B-score at 10 µM | actives 0.42% (n = 310,000) | AID 2227;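 active = B-score of calcium response area above 5 SD of library B-scores, with initial fluorescence ratio within 5 SD of library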
# TRPC4 block – inhibitors of mouse TRPC4 channel; actives 0.39% (n = 300,000); Q9QUQ5; HEK293 TRPC4beta/mu-opioid, DAMGO-evoked Fluo4 calcium flux; hits give low values; B-score at 10 µM;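 active = B-score over 3 SD under the library average, no early fluorescence shift, positive overall ratio signal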
#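 Material: HEK293 cells with stable TRPC4beta plus mu-opioid receptor expression; probe or stimulus: DAMGO in two steps, submaximal then maximal; technique: Fluo4 calcium fluorescence by kinetic imaging, 5 s 1 Hz baseline; measure: integrated fluorescence ratio relative to baseline, converted to per-well B score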
# TRPC4 act – TRPC4 (mouse) channel activation; B-score at 10 µM; AID 2237; HEK293 TRPC4beta/mu-opioid, Fluo4 calcium fluorescence; hits give high values; actives 0.49% (n = 310,000);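 active = B-score above 5 SD of library B-scores, and initial fluorescence ratio not above library mean plus 5 SD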;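 also: positive B-score marks a calcium rise read as TRPC4 activation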
#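 System: HEK293 cells stably co-expressing mouse TRPC4beta and mu-opioid receptor; Schedule: Fluo4 dye loading 45 min at room temperature, 110 s recording; Detection: Fluo4 fluorescence, kinetic; Evaluation: B-scored integrated calcium fluorescence ratio; Controls: buffer (low) and maximal DAMGO (high).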
# TRPC6 inh – inhibitors of mouse TRPC6 channel | B-score at 10 µM | Q61143 | actives 1.1% (n = 310,000) | HEK293-TRPC6, membrane potential dye, ACh-evoked depolarization; hits give low values;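 active = B-score under library mean minus 3 SD, initial fluorescence not abnormally high, positive integrated signal ratio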;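 also: B-score derived from integrated fluorescence ratio over the kinetic read; more negative B-score means stronger inhibition of depolarization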
# Kir21 inh – Kir2.1 (mouse) channel inhibition; HEK293-Kir2.1, FluxOR thallium flux fluorescence; hits give low values; AID 1672; B-score at 10 µM; actives 0.85% (n = 310,000);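 active = fluorescence ratio B-score at or below minus 3 SD of library scores, with starting-brightness B-score within 2 SD, cut at about -4.2 in these data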;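 also: channel flux triggered by added potassium and thallium sulfate stimulus; B-score of peak minus minimum fluorescence over baseline after thallium stimulus; more negative B-score means stronger Kir2.1 block with less thallium influx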
# Target sequence (P35561 whole entry, looked up): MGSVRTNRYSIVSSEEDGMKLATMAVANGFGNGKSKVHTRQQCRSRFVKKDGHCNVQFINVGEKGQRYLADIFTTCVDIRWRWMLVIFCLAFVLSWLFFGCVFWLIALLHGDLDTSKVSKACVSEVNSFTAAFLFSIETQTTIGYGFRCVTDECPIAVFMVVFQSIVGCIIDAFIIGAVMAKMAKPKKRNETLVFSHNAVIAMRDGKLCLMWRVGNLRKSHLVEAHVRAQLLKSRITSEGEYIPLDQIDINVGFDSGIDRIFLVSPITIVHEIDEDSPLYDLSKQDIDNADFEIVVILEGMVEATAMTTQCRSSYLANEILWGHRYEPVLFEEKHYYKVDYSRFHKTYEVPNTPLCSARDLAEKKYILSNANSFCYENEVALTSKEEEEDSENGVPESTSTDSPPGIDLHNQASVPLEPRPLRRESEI
# TRPC6 activator – activates the mouse TRPC6 cation channel | HEK293-TRPC6 membrane potential dye fluorescence; hits give high values | actives 0.13% (n = 310,000) | B-score at 10 µM | Q61143 | AID 2550;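 active = B-score of the integrated fluorescence ratio above library mean plus 3 SD, and starting fluorescence ratio within library mean plus 5 SD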;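 also: higher score means more depolarization so channel activation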
# TRPC4 sel inh 2 – mouse TRPC4 off-target activity of TRPC6 inhibitors, second screen. AID 2776. HEK293 TRPC4/MOR, membrane potential dye fluorescence; channel activated by saturating DAMGO dose. shares compounds with TRPC6 inh. inhibition, % at 10 µM. actives 42% (n = 920);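 active = compounds whose fluorescence signal differed from control wells by over 3 SD, either direction, in both duplicate plates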
# TRPC4 spec – mouse TRPC4 off-target activity of TRPC6 inhibitors; HEK293 TRPC4/mu-opioid, membrane potential fluorescence; activity change, negative = inhibition, % at 10 µM; shares compounds with TRPC6 inh; actives 61% (n = 920);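 active = rise or fall in signal beyond 3 SD of buffer-only wells in both replicate plates, either sign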;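 also: integrated kinetic ratio of fluorescence range over baseline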
# HEK293 MPD ctr 2-1 – second counter-screen for TRPC6 inhibitors: parental HEK293 cells. signal change vs control, % at 10 µM. shares compounds with TRPC6 inh. actives 31% (n = 920). parental HEK293 membrane potential dye fluorescence; maximal acetylcholine challenge after compound addition;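 active = membrane potential signal moving either way by over 3 SD of the maximum-effect control, in both duplicate plates, meaning non-specific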
# HEK293 MPD ctr-1 – counter-screen for TRPC6 inhibitors: effect in parental HEK293 cells. shares compounds with TRPC6 inh. AID 2780. membrane potential signal change, % at 10 µM. parental HEK293 membrane potential dye fluorescence. actives 60% (n = 920);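 active = membrane potential signal shifting up or down by more than 3 SD of buffer-only wells, on both duplicate plates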
# HEK293 MPD ctr-2 – counter-screen for TRPC6 modulators: effect in parental HEK293 cells | AID 488924 | membrane potential dye fluorescence | shares compounds with TRPC6 inh | actives 51% (n = 2,400) | membrane potential signal change, % at 10 µM;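 active = membrane potential signal moves up or down beyond 5 SD from buffer-only wells, on both duplicate plates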
# HEK293 MPD ctr 2-2 – second check of TRPC6 modulator effects in parental HEK293 cells; AID 488926; shares compounds with TRPC6 inh; actives 14% (n = 2,400); membrane potential dye fluorescence; after compound, maximal acetylcholine stimulation; inhibition, % at 10 µM;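 active = membrane potential signal drops by more than 5 SD from the mean control signal, in both duplicate plates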
# TRPC4/MOR mod – tests whether TRPC6 modulators also affect mouse TRPC4. shares compounds with TRPC6 inh. HEK293 TRPC4/mu-opioid, membrane potential fluorescence. percent change from control (negative = decrease, positive = increase), % at 10 µM. actives 69% (n = 2,400). AID 488927;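 active = membrane potential signal moved up or down beyond 5 SD of buffer control wells, in both duplicate plates, actives on both sides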
# TRPC4/MOR inh 2 – mouse TRPC4 off-target activity of TRPC6 modulators, second screen | shares compounds with TRPC6 inh | actives 55% (n = 2,400) | HEK293 TRPC4/mu-opioid, membrane potential dye fluorescence; stimulated with maximal-effect DAMGO | inhibition, % at 10 µM;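 active = drop in membrane potential signal beyond 5 SD of the control wells in both duplicate plates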;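 also: TRPC4 counter screen for TRPC6 hits run under conditions tuned for TRPC6 not TRPC4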
# TRPC6 inh conf – confirmation of mouse TRPC6 inhibitors. shares compounds with TRPC6 inh. HEK293-TRPC6, membrane potential dye, ACh-evoked depolarization. inhibition, % at 10 µM. actives 43% (n = 3,300);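 active = fluorescence ratio falls more than 5 SD below the full-stimulation control mean, in both duplicate runs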;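 also: integrated fluorescence ratio of peak minus minimum over baseline after agonist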
# TRPC6 act confirm – mouse TRPC6 activator confirmation; HEK293-TRPC6 membrane potential dye fluorescence, FDSS; shares compounds with TRPC6 inh; actives 11% (n = 2,800); AID 488961; activation, % at 10 µM;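 active = ratio signal rise beyond 5 SD above unstimulated control wells' mean, seen in both duplicate runs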
# Hits are given with their value; i = inactive; nt = not tested or not shown. Sampled rows, rich in hits. Any-hit rate of the full collection: about 2.9%.
SMILES,TRPC4 PAM,TRPC4 block,TRPC4 act,TRPC6 inh,Kir21 inh,TRPC6 activator,HEK293 MPD ctr-2,HEK293 MPD ctr 2-2,TRPC4/MOR mod,TRPC4/MOR inh 2,TRPC6 inh conf,TRPC6 act confirm,others
CCN(CC)Cc1ccccc1Sc1ccccc1,i,i,i,i,i,i,nt,nt,nt,nt,nt,nt,
CC(C)CC1CCCCC1OC(=O)C[N+]1(C)CCCCC1 (centres undefined),i,i,i,-8.7,i,i,nt,nt,nt,nt,87%,i,TRPC4 sel inh 2=i;TRPC4 spec=i;HEK293 MPD ctr 2-1=16%;HEK293 MPD ctr-1=i
COc1ccc(OC)c(NC(=S)NCCC(c2ccccc2)c2ccccc2)c1,i,i,i,i,i,i,nt,nt,nt,nt,nt,nt,
Cc1ccc(C(=O)Nc2cccc(C(=O)N/N=C/c3ccc(F)cc3)c2)cc1,i,i,i,-5.96,i,i,i,i,i,i,i,i,
O=S(=O)(/N=C(/Nc1cc(N2CCOCC2)ncn1)c1ccccc1)c1ccccc1,i,i,i,i,i,i,nt,nt,nt,nt,nt,nt,
N#CC1=C2SCN(Cc3ccco3)CN2C(=O)CC1c1c(F)cccc1Cl (centres undefined),i,i,i,i,i,i,nt,nt,nt,nt,nt,nt,
Cc1cccc(CNc2ncc(-c3cccc([N+](=O)[O-])c3)n2C)c1,i,i,i,-5.87,i,i,-74.5%,i,-26.0%,57.0%,i,i,
CNS(=O)(=O)c1cccc(C(=O)OCC(=O)Nc2cc(F)ccc2F)c1,i,i,i,i,i,i,nt,nt,nt,nt,nt,nt,
O=C(/C=C/c1ccccc1Cl)NCCN1CCOCC1,i,i,i,i,i,i,nt,nt,nt,nt,nt,nt,
Cc1ccccc1NC(=O)CN1CCOCC1,i,i,i,i,i,13.5,i,i,i,i,i,i,
Cc1cccc(N2CCN(C(=O)c3ccc(N4CCCC4=O)cc3)CC2C)c1 (centres undefined),i,i,i,i,i,i,nt,nt,nt,nt,nt,nt,
CC1(C)NC(=O)N(CC(O)CN2CCCCC2)C1=O (centres undefined),i,i,i,i,i,i,nt,nt,nt,nt,nt,nt,
COc1ccc2occ(C(=O)c3coc4ccc(O)c(CN(C)C)c34)c2c1,i,i,i,-13,i,i,-146%,i,-34%,84%,67%,i,
COc1ccc(OC)c(/C=N/n2c(-c3n[nH]c4c3CCC4)n[nH]c2=S)c1,i,i,i,i,i,i,nt,nt,nt,nt,nt,nt,
CCN(CC)CCC(=O)Nc1cccc2c1C(=O)c1ccccc1C2=O,i,i,i,-6.4,i,i,i,i,-30%,46%,52%,i,
CC1(C)CC(=O)CC2(C1)NCC(c1ccccc1)c1c2[nH]c2ccccc12 (centres undefined),i,i,i,i,i,i,nt,nt,nt,nt,nt,nt,
CC(C)c1ccccc1OCCCN1CCCC1,i,i,i,i,i,i,nt,nt,nt,nt,nt,nt,
CC(=O)c1cccc(NC(=O)NC2CC3CCCC(C2)N3CC(C)C)c1 (centres undefined),i,i,i,-8.8,i,17,i,i,i,i,46%,110%,
CCOC(=O)c1ccc(NC(=O)C2C3CCC(C3)C2C(=O)O)cc1 (centres undefined),i,i,i,i,i,i,nt,nt,nt,nt,nt,nt,
Cc1cc(N2CCN(c3ccc(F)cc3)CC2)nc2cc(O)ccc12,i,i,i,-6.3,i,i,-60%,i,-11%,36%,i,i,
Cc1ccc(-n2c(-c3cccc(C)c3)n[nH]c2=S)cc1,i,i,i,-17.6,i,i,i,i,i,i,i,i,
COc1cccc2sc(N3CCN(c4nc5ccccc5s4)CC3)nc12,i,i,i,i,i,i,nt,nt,nt,nt,nt,nt,
Cc1ccc(CNc2nc(-c3cccs3)nc3ccccc23)cc1,i,i,i,i,i,i,nt,nt,nt,nt,nt,nt,
O=C(COc1ccc([N+](=O)[O-])cc1)NCCC1=CCCCC1,i,i,i,i,i,i,nt,nt,nt,nt,nt,nt,
CN1CCN(CCC(=O)N2c3ccccc3Sc3ccc(Cl)cc32)CC1,i,i,i,i,i,i,nt,nt,nt,nt,nt,nt,
SMILES,TRPC4 PAM,TRPC4 block,TRPC4 act,TRPC6 inh,Kir21 inh,TRPC6 activator,HEK293 MPD ctr-2,HEK293 MPD ctr 2-2,TRPC4/MOR mod,TRPC4/MOR inh 2,TRPC6 inh conf,TRPC6 act confirm,others
CCc1ccc(C2CC(c3ccccc3)n3ncnc3N2)cc1 (centres undefined),i,i,i,i,i,i,nt,nt,nt,nt,nt,nt,
Cn1c(N)c(C(=O)CNC2CCCCC2)c(=O)n(C)c1=O,i,i,i,i,i,i,nt,nt,nt,nt,nt,nt,
CN(C)CCC(=O)N1c2ccccc2Sc2ccc(Cl)cc21,i,i,i,-8.47,i,i,nt,nt,nt,nt,58.5%,nt,TRPC4 sel inh 2=i;TRPC4 spec=4.2%;HEK293 MPD ctr 2-1=i;HEK293 MPD ctr-1=7.7%
CN(c1ccccc1)S(=O)(=O)c1ccc(NC(=O)c2ccccc2)cc1,i,i,i,i,i,i,nt,nt,nt,nt,nt,nt,
Cn1c2ccc(F)cc2c2nnc(SCCN3CCCCC3)nc21,i,i,i,-7.4,i,i,nt,nt,nt,nt,i,i,TRPC4 sel inh 2=76%;TRPC4 spec=-13%;HEK293 MPD ctr 2-1=16%;HEK293 MPD ctr-1=-204%
CCc1cc(=O)oc2cc(C)cc(OCC(=O)NC3CCN(Cc4ccccc4)CC3)c12,i,i,i,-5.51,i,i,-100.5%,i,-26.0%,68.0%,40.0%,i,
CCOC(=O)c1c(C)n(-c2ccc(OC)cc2)c2ccc(O)c(CN(C)C)c12,i,i,i,-8.84,i,i,nt,nt,nt,nt,60.3%,i,TRPC4 sel inh 2=46.0%;TRPC4 spec=-17.5%;HEK293 MPD ctr 2-1=i;HEK293 MPD ctr-1=-286.0%
CCN(CC)CCOC(=O)C1(C2CCCCC2)CCCCC1,i,i,i,-6.15,i,i,182.5%,77.0%,40.5%,i,76.5%,nt,
